Screens as filed in PubChem.
Shown are actives, neighbours in structure and some others; about 3.4% of the full set was active somewhere.
KCC2 mod: KCC2 (human) Cl- transport modulation; Q9H2X9; KCC2 cells, thallium flux FluoZin-2 fluorescence; B-score of Tl+ flux slope (higher = more flux/activation; lower = inhibition) at 10 µM; 190,000 compounds, 2.2% hits; AID 1456;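 active = thallium flux slope and its plate-corrected score both differing from the plate sample mean at a set confidence after two filtering rounds, in either direction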;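 also: slope of fluorescence scaled to starting intensity during 10 to 20 s after thallium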
DTT redox prof: compounds producing H2O2 with reducing agent – biochemical, NIH compound library profiling, artefact control for MLSCN library redox annotation, primary screen; DTT-dependent redox cycling H2O2, phenol red/HRP absorbance; 100% = 100 µM peroxide control, 0% = buffer; activation, % at 10 µM; 200,000 compounds, 0.03% hits; AID 878;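 active = activation of at least 50% relative to the plate's high and low controls in the primary single-dose screen; inactive = activation below 50%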;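 also: compound incubated with DTT at 0.8 mM final as the reducing agent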
p97 inhibitor: inhibitors of human p97 ATPase; 220,000 compounds, 0.42% hits; inhibition, % at 8 µM; P55072; recombinant p97 ATPase, Kinase-Glo ATP luminescence, 3 h; in the data active = inhibition above about 15%;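 also: 0% = DMSO vehicle and 100% = wells lacking enzyme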
MDM2 E3 inh: inhibitors of human Mdm2 E3 ubiquitin ligase. Q00987. AID 1230. 210,000 compounds, 0.11% hits. cell-based MDM2 ubiquitination luciferase reporter, 2 h; 0 = plate control, 100 = twice control, blank-subtracted. signal enhancement, % at 5 µM;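 active = signal enhancement of 30% or more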;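 also: luminescence tracks abundance of the self-degrading MDM2-luciferase fusion protein; higher signal means inhibition of MDM2 E3 ligase activity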
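Timing – 2 h compound exposure at 37 °C · Assay system – mammalian cells stably expressing self-ubiquitinating, self-degrading MDM2 E3–luciferase fusion · Amount – 2000 cells seeded into each well · Measure – % luminescence enhancement versus blank-corrected plate control mean · Measured by – SteadyLite luminescence, 15 min reagent step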
PKD1 kinase inh: inhibitors of human PKD1 kinase; PKD1 kinase fluorescence polarization assay; Q15139; inhibition, % (no concentration beside the values); AID 797; 200,000 compounds, 0.056% hits; in the data active = inhibition above about 50%
Target sequence (Q15139 whole entry, looked up): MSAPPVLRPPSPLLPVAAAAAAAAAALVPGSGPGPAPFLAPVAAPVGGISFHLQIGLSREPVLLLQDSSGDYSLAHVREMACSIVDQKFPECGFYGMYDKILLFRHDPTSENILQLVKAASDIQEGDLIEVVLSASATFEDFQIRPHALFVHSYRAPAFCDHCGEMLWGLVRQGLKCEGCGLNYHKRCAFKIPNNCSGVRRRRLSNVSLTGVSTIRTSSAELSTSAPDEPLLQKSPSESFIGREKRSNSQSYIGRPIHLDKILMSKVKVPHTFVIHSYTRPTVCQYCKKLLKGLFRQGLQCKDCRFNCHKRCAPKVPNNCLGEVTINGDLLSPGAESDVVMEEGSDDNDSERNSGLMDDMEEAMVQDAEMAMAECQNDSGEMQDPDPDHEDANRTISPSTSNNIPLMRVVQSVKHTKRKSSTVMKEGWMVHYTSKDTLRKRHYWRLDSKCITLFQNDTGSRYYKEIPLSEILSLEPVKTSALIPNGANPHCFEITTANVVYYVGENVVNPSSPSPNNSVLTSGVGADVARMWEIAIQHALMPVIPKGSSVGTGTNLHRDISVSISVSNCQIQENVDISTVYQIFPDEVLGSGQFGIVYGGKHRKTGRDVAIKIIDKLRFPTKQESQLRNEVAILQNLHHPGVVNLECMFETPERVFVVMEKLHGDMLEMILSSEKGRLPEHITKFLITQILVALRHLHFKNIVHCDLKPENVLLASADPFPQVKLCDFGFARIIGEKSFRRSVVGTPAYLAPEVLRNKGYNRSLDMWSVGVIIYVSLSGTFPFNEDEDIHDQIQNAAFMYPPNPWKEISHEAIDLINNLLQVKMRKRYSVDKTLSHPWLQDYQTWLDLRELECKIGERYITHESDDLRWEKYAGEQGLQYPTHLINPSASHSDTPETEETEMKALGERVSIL
ROMK primary: modulators of human ROMK potassium channel; Tet-inducible ROMK, thallium flux fluorescence; actives lie on both sides; B-score at 10 µM; 130,000 compounds, 2% hits; AID 1918;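 active = signal ratio slope over the read window, or its plate-corrected B-score, at least 3 SD from the plate mean, either direction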;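 also: B-score of the F/F0 ratio slope over 7 to 12 s after thallium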
KCC2 sec1: KCC2 (human) modulation, secondary assay; shares compounds with KCC2 mod; HEK293-KCC2, thallium flux, FluoZin2 fluorescence; active compounds read high; normalised thallium flux (F/F0 slope) at 10 µM; 3,700 compounds, 15% hits;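 active = thallium flux slope above the same plate's solvent-only control mean plus 3 SD; inconclusive = the two replicate wells disagree; inactive = no significant difference from solvent-only control wells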
KCC2 bumet counter: bumetanide-insensitive thallium flux in KCC2 cells with ouabain, counter-screen. shares compounds with KCC2 mod. HEK293-KCC2 + bumetanide/ouabain, thallium flux FluoZin2; active compounds read high. normalized thallium flux at 10 µM. 3,700 compounds, 49% hits. AID 1714;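 active = thallium entry rate above the same plate's blocked-transporter control wells by more than 3 SD; inconclusive = the two repeat wells disagree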;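 also: raw slope of fluorescence over initial fluorescence between 10 and 20 s after thallium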
KCC2 sec2: KCC2 (human) modulation, second secondary assay; shares compounds with KCC2 mod; HEK293-KCC2, thallium flux FluoZin2 fluorescence; actives lie on both sides; F/F0 rise rate, 10–20 s post-thallium; normalized thallium flux at 10 µM; 3,700 compounds, 23% hits; AID 1715;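 active = thallium flux slope more than 3 SD above or below the plate's solvent-only control mean, mostly below; inconclusive = the two repeat wells disagreed; inactive = no significant shift from solvent-only controls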;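 also: raw slope with 0.1% DMSO as baseline and bumetanide as block control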
HEK counter1: acts in parental HEK cells, KCC2 counter-screen; shares compounds with KCC2 mod; HEK293 parental cells, thallium flux FluoZin2, ouabain; baseline-ratio fluorescence slope, 10–20 s after thallium; thallium flux rate (normalised fluorescence) at 10 µM; 3,700 compounds, 46% hits; AID 1716;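 active = thallium flux rate significantly above the same plate's solvent-only control wells, beyond their mean plus 3 SD; inconclusive = the two replicate wells gave conflicting results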
KCC2 ouabain: KCC2 (human) modulation, ouabain retest; shares compounds with KCC2 mod; HEK293-KCC2, thallium flux FluoZin2 fluorescence; bidirectional: low = inhibitor, high = activator; raw Tl+ flux slope (below DMSO = inhibition, above = activation) at 10 µM; 3,700 compounds, 48% hits;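 active = thallium flux slope beyond 3 SD from same-plate DMSO control mean in most replicates, usually higher, sometimes lower; inconclusive = repeat tests gave conflicting results; inactive = no significant difference from controls in most replicates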;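 also: slope of initial-normalized fluorescence between seconds 10 and 20 after thallium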
HEK293 Tl flux2: counter-screen for KCC2 modulators: effect in parental HEK293 cells. thallium flux FluoZin-2 fluorescence slope. 3,700 compounds, 33% hits. thallium flux slope at 10 µM. shares compounds with KCC2 mod;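 active = thallium flux slope above the same plate's solvent-control mean plus 3 SD in both duplicate wells; inconclusive = duplicate wells that disagreed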;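 also: run without ouabain in cells lacking the KCC2 cotransporter; slope of fluorescence scaled to its starting value between 10 and 20 s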
* hit, by the source's call; ? = inconclusive; . = no result given.

SMILES	KCC2 mod	DTT redox prof	p97 inhibitor	MDM2 E3 inh	PKD1 kinase inh	ROMK primary	KCC2 sec1	KCC2 bumet counter	KCC2 sec2	HEK counter1	KCC2 ouabain	HEK293 Tl flux2
Cc1ccc(CNC(=O)C(Cc2ccccc2)n2cccc2)cc1 (centres undefined)	-1	.	-0.1	1.3	.	-1.3	.	.	.	.	.	.
COc1ccc(C2/C=C\CN(C(=O)CC(C)C)CC(=O)N2Cc2ccc(F)cc2)cc1 (centres undefined)	-3.01*	.	.	-17.2	.	.	0.0158	0.00345	0.025*	0.00588*	0.0146	0.00868
NC(=O)C(c1ccc(Sc2ccccc2)nn1)c1ccc(Cl)cc1Cl (centres undefined)	4.03*	-0.1	-0.9	-6.8	-1.8	-0.536	0.00797	0.00464	0.0333	0.00712	0.0178	0.0119
COC(=O)Cn1c2ccccc2c2nc(=O)cc(C)n21	0.439	0.9	-0.9	-8.5	1.9	-0.809	.	.	.	.	.	.
Cc1ccc(C(=O)CSc2nnc(-c3ccco3)n2Cc2ccccc2)cc1	-3.2*	2.9	-1.8	-1.4	5.9	.	0.00635	0.00363	0.0314	?	0.0134*	0.0107
O=C(CSc1ccc(-c2ccccc2)nn1)N1CCCc2ccccc21	-4.66*	0.1	1.3	-4.6	-0.6	.	0.00754	0.00533	0.0207*	0.00708	?	0.0106
S=C(Nc1ccccn1)Nc1ccccc1Cl	5.01*	0.6	-1.2	-4.3	-1.1	-0.0263	0.00795	0.0138*	0.029	0.00821*	?	0.00927
CN(C)S(=O)(=O)Oc1ccccc1C(=O)Nc1ccc(F)cc1	-0.105	-0.6	-2.6	-9.6	-3.5	0.0637	.	.	.	.	.	.
COc1ccc(C2CC(c3ccccc3)n3nc(NC(=O)c4cccs4)nc3N2)cc1 (centres undefined)	-3.28*	1.7	-0.9	-11.6	2.2	.	0.00734	0.00668	0.0316	0.00784	0.0183	0.0109
COc1ccc(C2/C=C\CN(C(=O)CC(C)(C)C)CC(=O)N2Cc2ccc(F)cc2)cc1 (centres undefined)	-2.38	.	.	15.1	.	.	.	.	.	.	.	.
CC(/C=N/n1c(-c2ccco2)n[nH]c1=S)=C\c1ccco1	4.74*	0.1	-4.4	-15.1	6.7	.	0.00815	0.0273*	0.0383	0.0183*	0.0281*	0.0204*
O=c1c2ccccc2nc(-c2ccc([N+](=O)[O-])cc2)n1O	9.04*	-0.6	-2.9	-2.4	-2.0	0.496	?	0.0204*	0.0335	0.0161*	0.0276*	?
c1ccc2c(c1)[nH]c1c(N3CCC4(CC3)OCCO4)ncnc12	.	0.1	-3.5	-24.6	8.0	-2.14	0.00608	0.00493	0.0322	0.00782	0.018	0.0117
O=C(COC(=O)c1cccc2c1C(=O)c1ccccc1C2=O)NC1CCCCC1	-0.351	-0.1	-7.8	-13.5	-2.6	.	.	.	.	.	.	.
Cc1ccc(S(=O)(=O)N2CCCC2C(=O)NCCc2nc3ccccc3[nH]2)cc1 (centres undefined)	-0.18	0.2	-3.2	-0.3	0.7	.	.	.	.	.	.	.
CC(=O)Nc1ccc(S(=O)(=O)N(C)CC(=O)OCC(=O)N2CCc3ccccc32)cc1	-3.82*	-1.2	0.4	47.4*	-4.6	0.688	0.00673	0.00653	0.0285	?	0.0196*	?
Cc1ccc(NC(=O)c2noc3c2CCc2ccccc2-3)cc1	.	0.0	-7.2	-0.9	-20.4	0.798	.	.	.	.	.	.
Cc1ccc(-c2cc(-c3ccccc3Cl)c(C#N)c(N)n2)o1	0.345	0.4	0.8	-6.0	1.9	.	.	.	.	.	.	.
Cc1sc2nc(CSc3ncn[nH]3)[nH]c(=O)c2c1C	-1.27	-0.1	1.6	-24.3	-1.6	-0.363	.	.	.	.	.	.
C/C(N)=C(/C#N)C(=O)COC(=O)c1cc2c(s1)CCC(C)C2 (centres undefined)	-0.95	-0.7	-7.2	-12.0	0.3	0.8	.	.	.	.	.	.
O=C(Cn1cnc2c(nnn2Cc2ccc(F)cc2)c1=O)N1CCCCC1	.	-0.3	-6.4	-13.7	-3.4	-0.225	0.00764	0.0057	0.0295	0.00854	0.0137*	0.012
CS(=O)(=O)c1ccc2nc(N)sc2c1	0.368	-0.4	2.5	-8.4	-0.9	.	.	.	.	.	.	.
CCc1cc2c(SCc3nc4sc(C(C)=O)c(C)c4c(=O)[nH]3)ncnc2s1	43*	.	3.3	-3.0	.	.	?	0.0555*	0.0523*	0.0432*	0.0529*	0.0404*
COc1ccc(C2c3ccc(O)cc3Oc3ncn(CCCO)c(=N)c32)cc1 (centres undefined)	-0.149	.	3.2	-8.1	.	.	.	.	.	.	.	.
COc1ccc(C)cc1S(=O)(=O)N(C)CC(=O)Nc1ccccc1	1.79	-1.5	-5.4	-9.6	-2.2	.	.	.	.	.	.	.
SMILES	KCC2 mod	DTT redox prof	p97 inhibitor	MDM2 E3 inh	PKD1 kinase inh	ROMK primary	KCC2 sec1	KCC2 bumet counter	KCC2 sec2	HEK counter1	KCC2 ouabain	HEK293 Tl flux2
S=c1[nH]nc(-c2ccccn2)n1/N=C/c1ccco1	-0.54	.	2.9	-10.4	.	0.777	.	.	.	.	.	.
CN(Cc1ccccc1)C(=S)NC(=O)c1ccccc1	65*	-2.2	2.1	-3.6	1.1	1.22	0.0562*	0.161*	0.0697*	0.0847*	0.127*	0.036*
COc1ccc(S(=O)(=O)N(C)CC(=O)O)c2ccccc12	3.02*	0.2	-3.6	7.7	-13.4	1.84	0.00661	0.0048	0.0295	0.00802	0.0185	0.0115
Cc1ccc(S(=O)(=O)N2CCC(=O)N(C(COCc3ccccc3)Cc3ccccc3)CC2)cc1 (centres undefined)	-5.9*	-0.6	-9.1	.	-3.2	-1.12	0.00908	0.00613	?	0.00716	0.015*	0.0107
CC1(c2cccs2)CC(c2cccs2)=C(C#N)C(=O)N1 (centres undefined)	5.19*	3.5	5.9	6.9	-12.5	-1.39	0.00649	0.00452	0.0276	0.00595*	0.0181	0.00928
CS(=O)(=O)N(CC(=O)N1CCN(c2ccccc2)CC1)c1cccc(Br)c1	.	-3.2	-1.4	-10.7	-4.0	0.0906	0.0063	0.005	0.0232*	0.00759	0.0148*	0.0102
